These results are taken from article PMC5509056 (FEBS letters, 2017).

Assay [1] deals with rat hippocampus membranes. In words: Agonist-stimulated [^35S]GTPγS binding in rat hippocampus membranes. It is filed as biochemical, rat (Wistar).
Assay [2] deals with supraoptic nucleus (SON) neurons; μ receptor. Briefly: Whole cell patch clamp, evoked outward / holding current in SON neurons. Type of assay: cell-based, rat (Sprague Dawley). To be noted: for holding current response in SON: 1 μM, six cells in the SON.
Assay [3] deals with rostral supraoptic nucleus (SON) cells. Briefly: Spontaneous firing rate. As to conditions: 1 μM, six cells in the SON. It is filed as cell-based, rat (Sprague Dawley). In outline: (§1)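 Coronal hypothalamic slices (250 μm) came from halothane-anaesthetised 20–24-day-old rats, cut in ice-cold sucrose ACSF and warmed to 35°C over 30 min. Slices were held submerged in 32°C ACSF (MgCl2 1.2, CaCl2 2.4 mM) gassed with 95% O2/5% CO2. Neurons were visualised by IR-DIC and patched with 5–8 MΩ pipettes (K-gluconate internal, pH 7.2) for whole-cell current and/or voltage clamp.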

For assay [4], the system named is suprachiasmatic nucleus (SCN) cells. In words: Spontaneous firing rate. It is filed as cell-based, rat (Sprague Dawley). As to conditions: 1 μM, six cells in the SCN. In outline: as §1
For assay [5] the test system is unchanged. Briefly: Whole cell patch clamp, holding current in SCN neurons. It is filed as cell-based, rat (Sprague Dawley). As to conditions: 1 μM, six cells in the SCN.
A further assay deals with mu-opioid receptor (MOR). To be noted: endomorphins EM1 and EM2; ref [5], [6], [7]; cited from earlier work.

Turning to `C=CCN1CC[C@]23c4c5ccc(O)c4O[C@H]2C(=O)CC[C@@]3(O)[C@H]1C5` [naloxone, reference compound], in assay [1] (naloxone saturating concentrations (10 μM) with Mx-1), the “inhibition of agonist effect of Mx-1 in promoting incorporation of γ-GTP” value is listed as “inhibited the agonist effect of Mx-1”.
In the case of CTOP [reference compound], the “Mx-1 evoked current amplitude in presence of CTOP” value in assay [2] (CTOP 100 nM added to bath with 100 nM Mx-1, six SON neurons) turned out to be 3.8 ± 2.0 pA.
As for “NH2-PPPRSPYSGKGLGPGNLLHSALLPIHCICLC-COO^- [Mx-3]”, the “agonist-stimulated activity of Mx-3 compared with Mx-1” value in assay [1] ([^35S]GTPγS, rat hippocampus membranes, comparison with Mx-1, discussion) is listed as “greater than that displayed by Mx-1”. Further, the “[^35S]GTPγS binding at high concentrations (decrease)” value in assay [1] (high concentrations, for Mx-1: 1.2, 2.4 and 4.8 μM) is on record as “not observed”. Besides, the “SFR response in SON” value in assay [3] is “no measurable difference”. Also, the “SFR response in SCN” value in assay [4] is given as “no measurable difference”. In addition, in assay [2], the “holding current response in SON” value is listed as “no measurable difference”. Further, the “holding current response in SCN” value in assay [5] is on record as “no measurable difference”.
As for NH2-TSRTDGTQS-COO^- [Mx-2], the “SFR response in SON” value in assay [3] is “no measurable difference”. Further, the “SFR response in SCN” value in assay [4] is given as “no measurable difference”. Moreover, the “holding current response in SON” value in assay [2] is on record as “no measurable difference”. Moreover, the “holding current response in SCN” value in assay [5] is “no measurable difference”.
As for Tyr-Pro-Phe-Phe-NH2 [EM2], the “binding affinity and selectivity to MOR (in words)” value in the assay with mu-opioid receptor (MOR) is “high binding affinity and selectivity to the mu-opioid receptor”.
Take Tyr-Pro-Trp-Phe-NH2 [EM1]: the “binding affinity and selectivity to MOR (in words)” value with mu-opioid receptor (MOR) is “high binding affinity and selectivity to the mu-opioid receptor”.
